Assay results published in ChEMBL document CHEMBL4346673, “Synthesis and biological evaluation of pyridazinone derivatives as selective COX-2 inhibitors and potential anti-inflammatory agents” (Eur J Med Chem, 2019).

What was measured:
[1] = biological target: Prostaglandin G/H synthase 1 (Homo sapiens, UniProt P23219); assay: Inhibition of human COX1 assessed as reduction in PGF2alpha production using arachidonic acid as substrate preincubated with enzyme for 10 mins followed by substrate addition by ELISA; format: single protein
Sequence of Prostaglandin G/H synthase 1 (P23219 whole entry): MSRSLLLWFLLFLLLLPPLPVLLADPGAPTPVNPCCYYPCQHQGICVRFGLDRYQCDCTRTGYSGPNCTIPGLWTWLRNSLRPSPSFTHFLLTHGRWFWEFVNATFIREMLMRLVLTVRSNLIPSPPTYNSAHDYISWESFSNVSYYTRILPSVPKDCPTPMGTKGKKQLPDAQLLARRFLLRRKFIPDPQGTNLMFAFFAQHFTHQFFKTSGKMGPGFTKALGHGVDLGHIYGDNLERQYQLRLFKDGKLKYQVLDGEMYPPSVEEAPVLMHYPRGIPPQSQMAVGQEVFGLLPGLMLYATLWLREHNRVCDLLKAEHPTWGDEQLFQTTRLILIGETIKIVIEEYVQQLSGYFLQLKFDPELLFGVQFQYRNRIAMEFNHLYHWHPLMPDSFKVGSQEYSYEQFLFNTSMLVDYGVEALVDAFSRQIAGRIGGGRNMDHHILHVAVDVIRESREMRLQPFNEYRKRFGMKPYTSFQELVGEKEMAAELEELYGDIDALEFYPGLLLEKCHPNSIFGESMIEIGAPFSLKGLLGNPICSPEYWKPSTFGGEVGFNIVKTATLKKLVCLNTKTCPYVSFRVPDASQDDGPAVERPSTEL

[2] = system: Rattus norvegicus; assay: Antiinflammatory activity against carrageenan-induced albino Sprague-Dawley rat paw edema model assessed as paw diameter at 10 mg/kg, po pretreated for 1 hr followed by carrageenan challenge and measured immediately after carrageenan injection (reference value: 3.46 +/- 0.08 mm); format: functional
[3] = system: Rattus norvegicus; assay: Antiinflammatory activity against carrageenan-induced albino Sprague-Dawley rat paw edema model assessed as paw diameter at 10 mg/kg, po pretreated for 1 hr followed by carrageenan challenge and measured at 1 hr post-carrageenan injection (reference value: 4.51 +/- 0.09 mm); format: functional
[4] = system: Rattus norvegicus; assay: Antiinflammatory activity against carrageenan induced albino Sprague-Dawley rat paw edema model assessed as paw edema at 10 mg/kg, po pretreated for 1 hr followed by carrageenan challenge and measured at 1 hr post-carrageenan injection (reference value: 30.3%); format: functional
[5] = system: Rattus norvegicus; assay: Antiinflammatory activity against carrageenan induced albino Sprague-Dawley rat paw edema model assessed as paw diameter at 10 mg/kg, po pretreated for 1 hr followed by carrageenan challenge and measured at 2 hrs post-carrageenan injection (reference value: 4.72 +/- 0.08 mm); format: functional
[6] = system: Rattus norvegicus; assay: Antiinflammatory activity against carrageenan-induced albino Sprague-Dawley rat paw edema model assessed as paw edema at 10 mg/kg, po pretreated for 1 hr followed by carrageenan challenge and measured at 2 hrs post-carrageenan injection (reference value: 36.4%); format: functional
[7] = system: Rattus norvegicus; assay: Antiinflammatory activity against carrageenan induced albino Sprague-Dawley rat paw edema model assessed as paw diameter at 10 mg/kg, po pretreated for 1 hr followed by carrageenan challenge and measured at 3 hrs post-carrageenan injection (reference value: 4.79 +/- 0.1 mm); format: functional
[8] = system: Rattus norvegicus; assay: Antiinflammatory activity against carrageenan induced albino Sprague-Dawley rat paw edema model assessed as paw edema at 10 mg/kg, po pretreated for 1 hr followed by carrageenan challenge and measured at 3 hrs post-carrageenan injection (reference value: 38.4%); format: functional
[9] = system: Rattus norvegicus; assay: Antiinflammatory activity against carrageenan induced albino Sprague-Dawley rat paw edema model assessed as paw diameter at 10 mg/kg, po pretreated for 1 hr followed by carrageenan challenge and measured at 4 hrs post-carrageenan injection (reference value: 4.88 +/- 0.1 mm); format: functional
[10] = system: Rattus norvegicus; assay: Antiinflammatory activity against carrageenan induced albino Sprague-Dawley rat paw edema model assessed as paw edema at 10 mg/kg, po pretreated for 1 hr followed by carrageenan challenge and measured at 4 hrs post-carrageenan injection (reference value: 41%); format: functional
[11] = Ulcerogenicity in albino rat assessed as gastric lesions at 10 mg/kg, po administered as single dose after 18 hrs of starvation challenge and measured after 4 hrs; format: toxicity, organism-based; settings: in vivo
Method in brief: (§1)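 Adult male albino rats fasted 18 h, then dosed orally at 10 mg/kg (saline control, reference drugs); six rats per group. Killed 4 h after treatment. Stomachs removed and examined macroscopically for hyperemia, single or multiple lesions, erosion, ulcer or perforation. Number of ulcers and occurrence of hyperemia recorded.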

[12] = Ulcerogenicity in albino rat assessed as severity of gastric lesions at 10 mg/kg, po administered as single dose after 18 hrs of starvation challenge and measured after 4 hrs; format: toxicity, organism-based; settings: in vivo; method in brief: as §1
[13] = Ulcerogenicity in albino rat assessed as mild hyperemia without ulceration at 10 mg/kg, po administered as single dose after 18 hrs of starvation challenge and measured after 4 hrs; format: toxicity, organism-based; settings: in vivo; method in brief: as §1

IC50 [1] [nM] | Structure (SMILES) | Activity [2] [mm] | Activity [3] [mm] | Activity [4] [%] | Activity [5] [mm] | Activity [6] [%] | Activity [7] [mm] | Activity [8] [%] | Activity [9] [mm] | Activity [10] [%] | UI [11] | UI [12] | Activity [13]
750 | O=C1CCC(/C=C/c2cccnc2)=NN1 | 3.53 | 3.92 | 11 | 3.86 | 9.3 | 3.81 | 7.9 | 3.78 | 7 | 0 | 0 | 
530 | COc1ccccc1/C=C/c1ccc(=O)[nH]n1 |  |  |  |  |  |  |  |  |  |  |  | 
700 | COc1ccccc1/C=C/c1ccc(=O)n(-c2ccc(F)cc2)n1 | 3.59 | 3.97 | 10.5 | 3.93 | 9.4 | 3.88 | 8 | 3.85 | 7.2 | 0 | 0 | 
390 | COc1ccccc1/C=C/C1=NN(c2ccccc2)C(=O)CC1 |  |  |  |  |  |  |  |  |  |  |  | 
240 | Cc1cccc(/C=C/c2ccc(=O)n(-c3ccc(F)cc3)n2)c1 |  |  |  |  |  |  |  |  |  |  |  | 
450 | Cc1cccc(/C=C/C2=NNC(=O)CC2)c1 | 3.51 | 3.99 | 13.6 | 3.92 | 11.6 | 3.84 | 10.2 | 3.8 | 8.2 | 0.2 | 0.4 | Toxic
540 | COc1ccccc1/C=C/C1=NN(c2ccc(F)cc2)C(=O)CC1 |  |  |  |  |  |  |  |  |  |  |  | 
 | COc1ccc2c(c1)c(CC(=O)O)c(C)n2C(=O)c1ccc(Cl)cc1 [INDOMETHACIN] | 3.49 | 3.92 | 12.3 | 3.85 | 10.3 | 3.81 | 9.4 | 3.73 | 8 | 8.3 | 12.4 | 
 | Cc1ccc(-c2cc(C(F)(F)F)nn2-c2ccc(S(N)(=O)=O)cc2)cc1 [CELECOXIB] | 3.48 | 3.93 | 12.9 | 3.88 | 11.4 | 3.83 | 10 | 3.78 | 8.6 | 2.7 | 6.2 | 
370 | Cc1cccc(/C=C/c2ccc(=O)[nH]n2)c1 | 3.55 | 3.96 | 11.5 | 3.86 | 8.7 | 3.84 | 8.1 | 3.82 | 7.6 | 0 | 0 | 
460 | COc1ccccc1/C=C/c1ccc(=O)n(-c2ccccc2)n1 |  |  |  |  |  |  |  |  |  |  |  | 
270 | COc1ccccc1/C=C/C1=NNC(=O)CC1 |  |  |  |  |  |  |  |  |  |  |  | 
210 | Cc1cccc(/C=C/C2=NN(c3ccc(F)cc3)C(=O)CC2)c1 |  |  |  |  |  |  |  |  |  |  |  | 
